Compounds with a hit are over-represented: about 3.5% of the library has one in this group of screens.
ERAP1 inh: human ERAP1 aminopeptidase inhibitors, primary screen, biochemical, single point, plate reader; Endoplasmic reticulum aminopeptidase 1 (Homo sapiens), Q9NZ08; recombinant ERAP1, Leu-AMC fluorescence, 60 min; inhibition, % at 10.7 µM; 340,000 compounds, 0.15% hits;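 active = mean replicate inhibition of at least 30%, or all replicates individually reaching that 30% level; inactive = mean below 30% and not every replicate reaching it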;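 also: 0% = neutral control wells and 100% = L-leucinethiol positive control wells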
Target sequence (Q9NZ08 whole entry, looked up): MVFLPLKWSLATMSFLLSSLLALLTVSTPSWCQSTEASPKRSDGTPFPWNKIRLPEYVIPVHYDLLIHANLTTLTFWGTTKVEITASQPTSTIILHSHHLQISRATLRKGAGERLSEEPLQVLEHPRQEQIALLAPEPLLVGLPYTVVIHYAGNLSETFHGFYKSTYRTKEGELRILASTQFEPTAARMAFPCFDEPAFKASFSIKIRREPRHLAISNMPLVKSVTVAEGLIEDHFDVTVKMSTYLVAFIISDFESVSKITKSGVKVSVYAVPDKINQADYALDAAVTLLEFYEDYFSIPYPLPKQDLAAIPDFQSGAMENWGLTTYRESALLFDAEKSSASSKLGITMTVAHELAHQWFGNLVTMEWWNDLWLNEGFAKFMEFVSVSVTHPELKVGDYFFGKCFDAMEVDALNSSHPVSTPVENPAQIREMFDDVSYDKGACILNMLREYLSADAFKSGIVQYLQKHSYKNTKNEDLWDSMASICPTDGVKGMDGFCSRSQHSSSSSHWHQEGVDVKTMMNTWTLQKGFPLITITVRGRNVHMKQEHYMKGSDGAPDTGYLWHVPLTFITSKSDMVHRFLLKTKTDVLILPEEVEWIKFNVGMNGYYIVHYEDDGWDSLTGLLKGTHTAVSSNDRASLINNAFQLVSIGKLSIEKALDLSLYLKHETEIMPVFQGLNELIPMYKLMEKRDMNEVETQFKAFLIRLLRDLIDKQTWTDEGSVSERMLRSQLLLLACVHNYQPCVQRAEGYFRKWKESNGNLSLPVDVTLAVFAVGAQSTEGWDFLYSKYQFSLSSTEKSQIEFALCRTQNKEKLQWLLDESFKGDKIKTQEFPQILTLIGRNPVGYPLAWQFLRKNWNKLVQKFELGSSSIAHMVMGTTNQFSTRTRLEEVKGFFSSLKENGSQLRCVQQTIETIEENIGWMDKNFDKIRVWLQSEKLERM
MITF TRPM1 HTS: activators of MITF-driven TRPM1 promoter reporter, primary screen, cell-based, SK-MEL-5, luciferase, single point | 300,000 compounds, 0.75% hits | SK-MEL-5 TRPM1-promoter luciferase, 24 h; % of positive control, neutral wells = 0 | activation, % at 12.5 µM;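 active = mean activation of at least 80% with every replicate also reaching 80%; inconclusive = mean reaches 80% but some replicate falls short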;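 also: 0% = neutral control wells and 100% = parthenolide positive control wells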
esBAF inh: Bmi1 luciferase reporter increase in mESCs, primary screen, esBAF inhibitor project, mouse ES cells, Bmi1 luciferase knock-in, single point; reporter increase, % at 12.5 µM; 24 h; 100% = twice the neutral-well signal; 350,000 compounds, 2% hits; in the data active = activation above about 40%; inconclusive = no clear call, values can overlap the other calls;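 also: 0% = median of the plate's neutral control wells and 100% = double that signal; a rise in the Bmi1 reporter signal indicates esBAF inhibition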
Cneo AK release: Cryptococcus neoformans cell lysis inducers, primary screen, AK release luminescence, single concentration. lysis activity, % at 15 µM. 360,000 compounds, 0.2% hits. C. neoformans lysis, adenylate kinase release luminescence, 4 h; normalised: neutral wells 0, clomiphene wells 100;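 active = mean lysis activity across replicates of at least 80%, whatever share of replicates individually reach that level; inactive = mean lysis activity below 80%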
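Signal: Adenylate kinase release luminescence | Assay system: Log-phase Cryptococcus neoformans yeast cells | Input: Cells at 5 × 10^6 per mL | Buffer or medium: Fresh YPD growth medium | Compound: Single dose | Schedule: Static 4 h at 37 °C with compound, 1 h detection | Controls: Clomiphene | Read-out: Luminescence rise reflecting yeast cell lysis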
Wnt act: Wnt/beta-catenin pathway activators, primary screen, cell-based, plate reader, single point. activation, % at 9.35 µM. AID 743398, 2014. 300,000 compounds, 1.2% hits. Wnt/beta-catenin reporter cell assay, activator; in the data active = activation above about 30%, passing the limit was not always enough; inconclusive = no clear call, values can overlap the other calls;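 also: 0% = neutral control wells and 100% = positive control wells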
Env fusion inh: inhibitors of HIV-1 Env-driven cell-cell fusion, primary screen, HeLa-JRFL effector, CEM21 target cells, luciferase; 360,000 compounds, 1.1% hits; inhibition, % at 12.3 µM;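 active = mean replicate inhibition score of at least 50 and every replicate individually at or above 50; inconclusive = only one of the two criteria met; inactive = mean below 50 and not all replicates reaching 50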;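 also: 0% = plate neutral controls and 100% = maraviroc near 300 nM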
An asterisk follows results filed as active; ? = inconclusive; . = no result given; [ ] = remark or other dose.

SMILES	ERAP1 inh	MITF TRPM1 HTS	esBAF inh	Cneo AK release	Wnt act	Env fusion inh
COCCNC(=O)C1(C)CCCN(C(=O)c2ccc3c(c2)CCO3)C1 (stereo unspecified)	-2.1	.	-1.7	-2.1	2.7	58.8*
Cn1c(SCC(=O)N2CCN(c3cccc(Cl)c3)CC2)nnc1-c1ccncc1	.	-1.2	5.1	0.3	-5.0	98.0*
CO[C@@H]1CN(C)C(=O)c2cc(NS(=O)(=O)c3ccccc3C)ccc2OC[C@@H](C)NC[C@H]1C	1.8	.	-1.6	0.8	.	.
CCNC(=O)[C@H]1[C@H](CO)[C@H]2Cn3c(ccc(C4=CCCC4)c3=O)[C@@H]1N2C(=O)C1CC1	-1.8	.	-2.2	1.7	.	.
O=c1[nH]c(SCCOc2ccccc2)nc2ccccc12	.	25.9	5.1	0.1	.	-127.7
COc1ccc(-c2nnn(Cc3ccccc3F)n2)cc1	.	108.3*	63.7*	.	.	.
COc1ccc2c3c([nH]c2c1)[C@@H](CO)N(Cc1ccccc1OC)CC31CN(C)C1	51.1*	.	.	.	.	.
CCCCn1c(CN2CCN(C(=O)OCC)CC2)nc2c1c(=O)n(C)c(=O)n2C	.	-8.4	-3.7	1.1	41.7*	17.2
COc1ccc(C(=O)Nc2ccc3c(c2)C(=O)N(C)C[C@H](OC)[C@H](C)CN[C@H](C)CO3)cc1	1.9	.	2.2	-0.8	.	5.1[16.7 µM]
COc1ccc(S(=O)(=O)N2Cc3ccccc3CC2C(=O)Nc2nccs2)cc1OC (stereo unspecified)	.	41.3	44.5*	-0.4	28.8	.
Cc1ccc(-c2csc(N/N=C/c3ccco3)n2)cc1	.	74.8	?	0.6	16.3	-52.3
CCc1cccc(CC)c1NC(=O)C(NS(=O)(=O)c1cccs1)c1ccccc1 (stereo unspecified)	.	7.3	-3.1	-1.6	.	-6.5
C(=NOCCc1ccccc1)c1ccccn1	0.8	46.4	95.2*	0.9	7.5	.
COC(=O)C1C(=O)c2c([nH]c(C(=O)OC3CCCC3)c2C)CC1C (stereo unspecified)	.	107.1*	75.6*	-1.0	.	.
CCN1C(=O)[C@H]2[C@@H](c3ccc(C)cc3)N3C(=O)N(c4cccc(Cl)c4)C(=O)[C@@]3(C)[C@H]2C1=O	.	-2.7	6.9	0.4	-0.6	37.1
COc1cccc(-c2cnc3c(c2)C(=O)N([C@H](C)CO)C[C@H](C)[C@@H](CN(C)Cc2ccncc2)O3)c1	-0.8	.	0.8	5.9	.	0.2[16.7 µM]
CCCNC(=O)OCCC12CC3CC(CC(C3)C1)C2	-3.7	59.2	55.6*	-2.5	?	16.6
O=C(Nc1nccs1)c1ccc(COc2ccccc2Br)o1	.	61.4	49.8*	-0.5	.	.
COc1ccc(Nc2nc(N)nc(CSC(=S)N3CCOCC3)n2)cc1	-0.5	30.1	48.6*	-3.1	9.2	-1.7
O=C(NCCc1ccccc1)c1ccc(Cl)nc1	.	58.9	-7.1	-1.3	38.7*	-49.9
O=C(Nc1nc2ccc(F)cc2s1)C1CCCO1 (stereo unspecified)	.	112.2*	98.6*	-1.4	.	-99.0
CCCOc1cccc(C(=O)NC(=S)Nc2cccc(C(F)(F)F)c2)c1	-1.7	6.7	-3.3	0.3	-1.4	.
Cc1cnn(C(=S)NCCc2ccccc2)c1	.	.	45.7*	8.2	.	-17.7
COc1ccc(NC(=O)N(C)C[C@H]2Oc3ccc(NC(=O)Nc4ccccc4)cc3C(=O)N([C@H](C)CO)C[C@@H]2C)cc1	-1.3	.	-1.8	-3.2	.	.
CC(C)c1ccc(NC(=O)c2ccccc2NC(=O)C2CCCCC2C(=O)O)cc1 (stereo unspecified)	6.7	48.9	64.4*	-0.1	35.1*	-5.1
SMILES	ERAP1 inh	MITF TRPM1 HTS	esBAF inh	Cneo AK release	Wnt act	Env fusion inh
O=C1OC2(CCCCC2)OC(=O)C1=CNc1ccc2c(c1)OCO2	.	35.2	56.6*	-2.1	.	34.0
COc1ccccc1NC(=O)N[C@@H]1CC[C@H](CCNS(=O)(=O)c2ccc(Cl)cc2)O[C@@H]1CO	-4.4	.	11.4	-3.1	.	7.7[16.7 µM]
N#Cc1cc2c(nc1SCC1COc3ccccc3O1)CCC2 (stereo unspecified)	.	110.5*	.	.	.	.
COc1ccccc1NC(=O)N[C@@H]1CC[C@@H](CC(=O)NCc2ccc(Cl)c(Cl)c2)O[C@H]1CO	2.5	.	11.3	2.8	.	.
CCC(=O)N1C[C@H](O)COC[C@@H]2O[C@@H](CC(=O)NCc3ccccc3Cl)CC[C@H]21	1.5	.	-4.9	116.6*	.	.
O=S(=O)([O-])CCC[n+]1ccc(Oc2ccccc2)cc1	49.9*	.	-0.6	1.3	2.6	5.6
NC(Cc1ccc(Cl)cc1)c1csc(NC(=O)Nc2ccccc2)n1 (stereo unspecified)	-1.0	.	-23.7	-0.9	4.3	60.8*
C[C@H](NC(=O)C[C@H]1C[C@H]2c3cc(NC(=O)CC4CC4)ccc3O[C@H]2[C@@H](CO)O1)c1ccccc1	-0.7	.	-0.1	-6.5	.	.
Cc1ccc(-c2ccc3c(c2)O[C@@H](CN(C)C(=O)CC2CC2)[C@H](C)CN([C@H](C)CO)S3(=O)=O)cc1	-1.2	.	-9.8	2.4	.	.
CCC(C)c1ccc(N(C(=O)c2ccco2)C(C(=O)NC2CCCC2)c2cccnc2)cc1 (stereo unspecified)	0.2	28.0	86.0*	.	5.4	4.4
C[C@H]1CN([C@@H](C)CO)C(=O)Cc2cc(N(C)C)ccc2O[C@@H]1CN(C)S(C)(=O)=O	-2.1	.	-1.7	12.7	.	6.9[16.7 µM]
C[C@H]1CCCCO[C@H](CN(C)C(=O)Nc2ccccc2)[C@@H](C)CN([C@@H](C)CO)C(=O)c2cc(NC(=O)C3CCCCC3)ccc2O1	0.1	.	-6.7	-0.8	.	8.7[16.7 µM]
C[C@H](CO)N1C[C@H](C)[C@H](CN(C)Cc2ccc3c(c2)OCO3)Oc2c(NC(=O)c3nc4ccccc4s3)cccc2C1=O	0.1	.	.	.	.	.
Cc1cc(C)n2nc(SCc3nnc(SCc4ccccc4Cl)s3)nc2n1	.	15.3	1.0	-2.1	-0.2	11.3
COCCCNC(=O)c1sc2ncnc(N3CCc4ccccc4C3)c2c1C	.	-4.2	6.8	-5.9	.	78.4*
COc1ccc(NC(=S)Nc2ccc(N)c([N+](=O)[O-])c2)cc1	.	19.3	47.4*	-1.5	45.0*	-60.4
CCCc1cc(NCCCn2ccnc2)n2nc(C)c(-c3ccccc3)c2n1	.	-2.7	.	.	32.2*	3.7
C[C@H]1CN([C@@H](C)CO)C(=O)Cc2cc(NC(=O)NC3CCCCC3)ccc2O[C@H]1CN(C)S(=O)(=O)c1ccc(Cl)cc1	0.4	.	-6.8	4.6	.	-20.9[16.7 µM]
COc1ccc(OCCN2C(=O)c3cccc(N)c3C2=O)cc1	2.2	87.7*	37.6	-2.0	2.2	-36.8
O=C(COc1ccc(C(=O)c2ccccc2)cc1)NC1CCCCC1	-5.2	10.2	.	0.2	-3.2	18.6
Cc1ccc(C)c(NC(=S)Nc2cccc3cnccc23)c1	-3.5	18.7	.	.	-0.3	0.7
O=C(CCCC(=O)N(c1ccc2c(c1)OCCO2)C(C(=O)NC1CCCCC1)c1ccc(F)cc1)Nc1ccccn1 (stereo unspecified)	.	3.0	2.9	-0.3	-4.2	69.1*
c1ccc(SCc2cc(-c3ccccc3)no2)cc1	1.4	94.3*	.	.	12.3	-55.1
COc1ccc(S(=O)(=O)N(C)C[C@@H]2Oc3ccc(NC(=O)Cc4ccccc4)cc3C(=O)N([C@H](C)CO)C[C@H]2C)cc1	0.0	.	-6.8	0.1	.	.
Cc1ccc2cc(CCNC(=O)CCCc3ccccc3)c(=O)[nH]c2c1	0.9	-12.1	3.2	-0.6	-3.2	9.0
CCCCOC(=O)Nc1ccc(N2CCCCC2)cc1	.	.	8.0	-1.7	73.7*	-282.0

High-throughput results as filed in PubChem BioAssay.
